# From ChEMBL document CHEMBL5303300, “EUbOPEN Chemogenomics Library - Multiplex” (2023)
# Where “and” joins values, the source holds several entries; their conditions need not be identical. Identical values can stand only once.
# System: Fibroblast
# Test: Multiplex assay against human fibroblast
# Assay type: toxicity, cell-based
# Conditions: number of replicates 2
# Procedure, shortened: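 Compound was added to live cells that had been stained at seeding with Hoechst33342, BioTracker Green Microtubule Cytoskeleton Dye, MitoTracker Red and Annexin V Alexa Fluor 680, and imaging followed on a CQ1 microscope at 37°C and 5% CO2. CellPathfinder machine-learning gating divided cells into Hoechst high-intensity objects or normal cells, normal cells into healthy, pyknosed or fragmented nuclei, and pyknosed cells into mitotic or apoptotic. Tubulin, mitochondrial-mass and membrane-permeability phenotypes are per cents of healthy-nucleus cells.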
# [1] = 12 h, 1 µM, compound concentration 1 uM
# [2] = 12 h, 10 µM, compound concentration 10 uM
# [3] = 24 h, 1 µM, compound concentration 1 uM
# [4] = 24 h, 10 µM, compound concentration 10 uM
# [5] = 48 h, 1 µM, compound concentration 1 uM
# [6] = 48 h, 10 µM, compound concentration 10 uM
smiles,measurement,setting,value
COc1cc(C(=O)NC2CCN(C)CC2)ccc1Nc1ncc(C(F)(F)F)c(NCc2ccc(C)cc2N(C)S(C)(=O)=O)n1.O=CO.O=CO,Population Apoptotic (%),[1],44% and 53%
same,Population Fragmented Nuclei (%),[1],24% and 14%
same,Population Healthy Nuclei (%),[1],64% and 61%
same,Population Hoechst High Intensity Objects (%),[1],1% and 0%
same,Population Membrane Permeable-Phenotype (%),[1],8% and 11%
same,Population Mitochondria Different-Phenotype (%),[1],3% and 4%
same,Population Mitotic Cells (%),[1],55% and 46%
same,Population Normal (%),[1],98% and 100%
same,Population Pyknosed Nuclei (%),[1],10% and 24%
same,Population Tubulin-Different-Phenotype (%),[1],64% and 46%
same,Total Cell Count,[1],277 and 215
same,Population Apoptotic (%),[2],63% and 46%
same,Population Fragmented Nuclei (%),[2],6% and 16%
same,Population Healthy Nuclei (%),[2],27% and 55%
same,Population Hoechst High Intensity Objects (%),[2],0%
same,Population Membrane Permeable-Phenotype (%),[2],6% and 8%
same,Population Mitochondria Different-Phenotype (%),[2],15%
same,Population Mitotic Cells (%),[2],36% and 53%
same,Population Normal (%),[2],100% and 99%
same,Population Pyknosed Nuclei (%),[2],66% and 27%
same,Population Tubulin-Different-Phenotype (%),[2],67% and 69%
same,Total Cell Count,[2],168 and 259
same,Population Apoptotic (%),[3],63% and 64%
same,Population Fragmented Nuclei (%),[3],21% and 17%
same,Population Healthy Nuclei (%),[3],70% and 66%
same,Population Hoechst High Intensity Objects (%),[3],1% and 0%
same,Population Membrane Permeable-Phenotype (%),[3],4% and 6%
same,Population Mitochondria Different-Phenotype (%),[3],9% and 6%
same,Population Mitotic Cells (%),[3],36% and 35%
same,Population Normal (%),[3],98% and 100%
same,Population Pyknosed Nuclei (%),[3],8% and 16%
same,Population Tubulin-Different-Phenotype (%),[3],53% and 38%
same,Total Cell Count,[3],268 and 243
same,Population Apoptotic (%),[4],94% and 92%
same,Population Fragmented Nuclei (%),[4],5% and 12%
same,Population Healthy Nuclei (%),[4],9% and 16%
same,Population Hoechst High Intensity Objects (%),[4],0% and 1%
same,Population Mitochondria Different-Phenotype (%),[4],23% and 62%
same,Population Mitotic Cells (%),[4],5% and 7%
same,Population Normal (%),[4],99% and 98%
same,Population Pyknosed Nuclei (%),[4],85% and 70%
same,Population Tubulin-Different-Phenotype (%),[4],84% and 77%
same,Total Cell Count,[4],135 and 166
same,Population Apoptotic (%),[5],94% and 90%
same,Population Fragmented Nuclei (%),[5],27% and 25%
same,Population Healthy Nuclei (%),[5],66% and 65%
same,Population Hoechst High Intensity Objects (%),[5],0%
same,Population Membrane Permeable-Phenotype (%),[5],6% and 5%
same,Population Mitochondria Different-Phenotype (%),[5],5% and 2%
same,Population Mitotic Cells (%),[5],5% and 9%
same,Population Normal (%),[5],99%
same,Population Pyknosed Nuclei (%),[5],6% and 8%
same,Population Tubulin-Different-Phenotype (%),[5],43% and 20%
same,Total Cell Count,[5],267 and 253
same,Population Apoptotic (%),[6],97% and 96%
same,Population Fragmented Nuclei (%),[6],27% and 31%
same,Population Healthy Nuclei (%),[6],16% and 15%
same,Population Hoechst High Intensity Objects (%),[6],0%
same,Population Membrane Permeable-Phenotype (%),[6],31% and 30%
same,Population Mitochondria Different-Phenotype (%),[6],9% and 26%
same,Population Mitotic Cells (%),[6],2% and 3%
same,Population Normal (%),[6],100%
same,Population Pyknosed Nuclei (%),[6],56% and 53%
same,Population Tubulin-Different-Phenotype (%),[6],81% and 78%
same,Total Cell Count,[6],132 and 153
CCNc1ccc(-c2nn(-c3ccccc3C)c3c2C(C)Cc2nc(NC(=O)OC)sc2-3)cn1.O=C(O)C(F)(F)F (stereo unspecified),Population Apoptotic (%),[1],34% and 35%
same,Population Fragmented Nuclei (%),[1],22% and 27%
same,Population Healthy Nuclei (%),[1],60% and 57%
same,Population Hoechst High Intensity Objects (%),[1],0%
same,Population Membrane Permeable-Phenotype (%),[1],5% and 3%
same,Population Mitochondria Different-Phenotype (%),[1],0% and 3%
same,Population Mitotic Cells (%),[1],65%
same,Population Normal (%),[1],100%
same,Population Pyknosed Nuclei (%),[1],17% and 14%
same,Population Tubulin-Different-Phenotype (%),[1],35% and 27%
same,Total Cell Count,[1],255 and 278
same,Population Apoptotic (%),[2],43% and 57%
same,Population Fragmented Nuclei (%),[2],15% and 26%
same,Population Healthy Nuclei (%),[2],66% and 61%
same,Population Hoechst High Intensity Objects (%),[2],0% and 1%
same,Population Membrane Permeable-Phenotype (%),[2],17% and 10%
same,Population Mitochondria Different-Phenotype (%),[2],6% and 12%
same,Population Mitotic Cells (%),[2],56% and 42%
same,Population Normal (%),[2],100% and 98%
same,Population Pyknosed Nuclei (%),[2],18% and 12%
same,Population Tubulin-Different-Phenotype (%),[2],87% and 86%
same,Total Cell Count,[2],216 and 211
same,Population Apoptotic (%),[3],40% and 46%
same,Population Fragmented Nuclei (%),[3],20% and 17%
same,Population Healthy Nuclei (%),[3],64% and 70%
same,Population Hoechst High Intensity Objects (%),[3],0%
same,Population Membrane Permeable-Phenotype (%),[3],4% and 3%
same,Population Mitochondria Different-Phenotype (%),[3],2% and 4%
same,Population Mitotic Cells (%),[3],60% and 53%
same,Population Normal (%),[3],100% and 99%
same,Population Pyknosed Nuclei (%),[3],15% and 12%
same,Population Tubulin-Different-Phenotype (%),[3],35% and 28%
same,Total Cell Count,[3],225 and 233
same,Population Apoptotic (%),[4],62% and 68%
same,Population Fragmented Nuclei (%),[4],21% and 27%
same,Population Healthy Nuclei (%),[4],62% and 65%
same,Population Hoechst High Intensity Objects (%),[4],0%
same,Population Membrane Permeable-Phenotype (%),[4],9% and 8%
same,Population Mitochondria Different-Phenotype (%),[4],12%
same,Population Mitotic Cells (%),[4],37% and 31%
same,Population Normal (%),[4],99% and 100%
same,Population Pyknosed Nuclei (%),[4],16% and 7%
same,Population Tubulin-Different-Phenotype (%),[4],88%
same,Total Cell Count,[4],195 and 209
same,Population Apoptotic (%),[5],58% and 20%
same,Population Fragmented Nuclei (%),[5],13% and 15%
same,Population Healthy Nuclei (%),[5],77% and 78%
same,Population Hoechst High Intensity Objects (%),[5],0%
same,Population Membrane Permeable-Phenotype (%),[5],5% and 2%
same,Population Mitochondria Different-Phenotype (%),[5],2% and 0%
same,Population Mitotic Cells (%),[5],41% and 80%
same,Population Normal (%),[5],100% and 99%
same,Population Pyknosed Nuclei (%),[5],8% and 6%
same,Population Tubulin-Different-Phenotype (%),[5],26% and 18%
same,Total Cell Count,[5],208 and 225
same,Population Apoptotic (%),[6],84% and 76%
same,Population Fragmented Nuclei (%),[6],15% and 19%
same,Population Healthy Nuclei (%),[6],65% and 64%
same,Population Hoechst High Intensity Objects (%),[6],0%
same,Population Membrane Permeable-Phenotype (%),[6],5% and 3%
same,Population Mitochondria Different-Phenotype (%),[6],19% and 22%
same,Population Mitotic Cells (%),[6],15% and 24%
same,Population Normal (%),[6],100%
same,Population Pyknosed Nuclei (%),[6],18% and 15%
same,Population Tubulin-Different-Phenotype (%),[6],87% and 90%
same,Total Cell Count,[6],169 and 157
Cc1cc(C2CCCNC2)ccc1Nc1ncc(Br)c(NCc2cccc3c2C(C)(C)C(=O)N3)n1 (stereo unspecified),Population Apoptotic (%),[1],58% and 42%
same,Population Fragmented Nuclei (%),[1],10%
same,Population Healthy Nuclei (%),[1],61% and 64%
same,Population Hoechst High Intensity Objects (%),[1],0%
same,Population Membrane Permeable-Phenotype (%),[1],13% and 5%
same,Population Mitochondria Different-Phenotype (%),[1],5% and 3%
same,Population Mitotic Cells (%),[1],42% and 57%
same,Population Normal (%),[1],99% and 100%
same,Population Pyknosed Nuclei (%),[1],27% and 25%
same,Population Tubulin-Different-Phenotype (%),[1],50% and 49%
same,Total Cell Count,[1],184 and 193
same,Population Apoptotic (%),[2],40% and 38%
same,Population Fragmented Nuclei (%),[2],29% and 27%
same,Population Healthy Nuclei (%),[2],59% and 56%
same,Population Hoechst High Intensity Objects (%),[2],1% and 0%
same,Population Membrane Permeable-Phenotype (%),[2],9% and 11%
same,Population Mitochondria Different-Phenotype (%),[2],2% and 5%
same,Population Mitotic Cells (%),[2],60% and 61%
same,Population Normal (%),[2],98% and 99%
same,Population Pyknosed Nuclei (%),[2],10% and 15%
same,Population Tubulin-Different-Phenotype (%),[2],82% and 69%
same,Total Cell Count,[2],382 and 328
same,Population Apoptotic (%),[3],57% and 62%
same,Population Fragmented Nuclei (%),[3],8% and 14%
same,Population Healthy Nuclei (%),[3],71% and 60%
same,Population Hoechst High Intensity Objects (%),[3],0%
same,Population Membrane Permeable-Phenotype (%),[3],3% and 7%
same,Population Mitochondria Different-Phenotype (%),[3],6% and 12%
same,Population Mitotic Cells (%),[3],42% and 38%
same,Population Normal (%),[3],100% and 99%
same,Population Pyknosed Nuclei (%),[3],20% and 25%
same,Population Tubulin-Different-Phenotype (%),[3],43% and 46%
same,Total Cell Count,[3],198 and 199
same,Population Apoptotic (%),[4],65% and 74%
same,Population Fragmented Nuclei (%),[4],17% and 10%
same,Population Healthy Nuclei (%),[4],59% and 62%
same,Population Hoechst High Intensity Objects (%),[4],1% and 0%
same,Population Membrane Permeable-Phenotype (%),[4],7% and 2%
same,Population Mitochondria Different-Phenotype (%),[4],21% and 31%
same,Population Mitotic Cells (%),[4],34% and 25%
same,Population Normal (%),[4],98% and 99%
same,Population Pyknosed Nuclei (%),[4],22% and 27%
same,Population Tubulin-Different-Phenotype (%),[4],86% and 79%
same,Total Cell Count,[4],279 and 234
same,Population Apoptotic (%),[5],70% and 65%
same,Population Fragmented Nuclei (%),[5],11% and 16%
same,Population Healthy Nuclei (%),[5],73% and 63%
same,Population Hoechst High Intensity Objects (%),[5],0%
same,Population Membrane Permeable-Phenotype (%),[5],3%
same,Population Mitochondria Different-Phenotype (%),[5],3% and 9%
same,Population Mitotic Cells (%),[5],29% and 34%
same,Population Normal (%),[5],100%
same,Population Pyknosed Nuclei (%),[5],15% and 20%
same,Population Tubulin-Different-Phenotype (%),[5],39% and 30%
same,Total Cell Count,[5],180 and 175
same,Population Apoptotic (%),[6],93% and 96%
same,Population Fragmented Nuclei (%),[6],11% and 16%
same,Population Healthy Nuclei (%),[6],40% and 48%
same,Population Hoechst High Intensity Objects (%),[6],6% and 2%
same,Population Mitochondria Different-Phenotype (%),[6],53% and 52%
same,Population Mitotic Cells (%),[6],6% and 3%
same,Population Normal (%),[6],93% and 97%
same,Population Pyknosed Nuclei (%),[6],48% and 34%
same,Population Tubulin-Different-Phenotype (%),[6],83% and 78%
same,Total Cell Count,[6],164 and 169
